{
  "source": "ChEMBL document CHEMBL1125724",
  "about": "“Potential anti-AIDS agents. Synthesis and antiviral activity of naphthalenesulfonic acid derivatives against HIV-1 and HIV-2” (1991)",
  "key": {"[1]": {"molecular_target": "Human immunodeficiency virus type 1 reverse transcriptase (Human immunodeficiency virus 1) (UniProt Q72547)", "settings": "2.8 uM"}, "[2]": {"molecular_target": "Human immunodeficiency virus type 1 reverse transcriptase (Human immunodeficiency virus 1) (UniProt Q72547)", "settings": "350 uM"}, "[3]": {"molecular_target": "Human immunodeficiency virus type 1 reverse transcriptase (Human immunodeficiency virus 1) (UniProt Q72547)", "settings": "14 uM"}, "[4]": {"molecular_target": "Human immunodeficiency virus type 1 reverse transcriptase (Human immunodeficiency virus 1) (UniProt Q72547)", "settings": "350 uM", "remark": "listed apart in the source"}, "MT4 [5]": {"tested_on": "MT4", "test": "Cell viability at a concentration of 4(16.8) ug/mL (uM).", "assay_type": "functional, Homo sapiens"}, "[6]": {"molecular_target": "Human immunodeficiency virus type 1 reverse transcriptase (Human immunodeficiency virus 1) (UniProt Q72547)", "test": "Compound tested for % inhibition of cell-free HIV-1 Reverse Transcriptase at a concentration of 84 uM.", "outline": "(§1)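 HIV-1 RT from partially purified, concentrated disrupted virions. Reaction at 37 °C for 30 min in 50 mM Tris-HCl pH 8.4, 2 mM DTT, 100 mM KCl, 10 mM MgCl2, 0.1% Triton X-100, with 1 µCi [methyl-3H]dTTP (30 Ci/mmol) and 0.01 unit poly(rA)·oligo(dT). Stopped with 5% TCA; precipitate collected on glass-fiber filters and counted by liquid scintillation. Experimental variation at most 10%.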"}, "MT4 [7]": {"tested_on": "MT4", "test": "Compound tested for its inhibition of HIV-2 induced cytopathogenicity in MT-4 cells.", "assay_type": "functional", "settings": "Homo sapiens, read-out: ED50 (the source's name)", "outline": "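MT-4 cells infected with HIV-2 (ROD) at MOI 0.02 and incubated 4 days with a range of compound concentrations. Viable cells were counted by MTT. ED50 is the dose giving 50% inhibition of virus-induced cytopathogenicity, given as the mean of two separate experiments.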"}, "MT4 [8]": {"tested_on": "MT4", "test": "Cell viability at a concentration of 100(420) ug/mL (uM).", "assay_type": "functional, Homo sapiens"}, "MT4 [9]": {"tested_on": "MT4", "test": "Compound was evaluated for inhibitory effect against MT-4 cells of HIV-2 at a concentration of 100(420) ug/mL (uM).", "assay_type": "functional, Homo sapiens", "outline": "(§2)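 HIV-2 (ROD strain) infected MT-4 cells at multiplicity of infection 0.02, incubated with a range of compound concentrations for 4 days. Viable cells counted by MTT method. Per-concentration inhibition of virus-induced cytopathogenicity; values are means of two separate experiments.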"}, "MT4 [10]": {"tested_on": "MT4", "test": "Compound was evaluated for inhibitory effect against MT-4 cells of HIV-1 at a concentration of 20(84) ug/mL (uM).", "assay_type": "functional, Homo sapiens", "outline": "(§3)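 HIV-1 (HTLV-III_B) infected MT-4 cells at multiplicity of infection 0.02, incubated with a range of compound concentrations for 4 days. Viable cells counted by MTT method. Per-concentration inhibition of virus-induced cytopathogenicity; values are means of two separate experiments.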"}, "MT4 [11]": {"tested_on": "MT4", "test": "Compound was evaluated for inhibitory effect against MT-4 cells of HIV-1 at a concentration of 100(420) ug/mL (uM).", "assay_type": "functional, Homo sapiens", "outline": "as §3"}, "[12]": {"molecular_target": "Human immunodeficiency virus type 1 reverse transcriptase (Human immunodeficiency virus 1) (UniProt Q72547)", "test": "Inhibitory dose at a concentration of 2100 uM cell-free HIV-1 Reverse Transcriptase", "outline": "as §1"}, "MT4 [13]": {"tested_on": "MT4", "test": "Compound was evaluated for inhibitory effect against MT-4 cells of HIV-2 at a concentration of 0.8(3.4) ug/mL (uM).", "assay_type": "functional, Homo sapiens", "outline": "as §2"}, "MT4 [14]": {"tested_on": "MT4", "test": "Compound tested for its ability to reduce viability of mock-infected MT-4 cells.", "assay_type": "functional", "settings": "Homo sapiens, read-out: CD50 (the source's name)", "outline": "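Mock-infected MT-4 cells were incubated 4 days with a range of compound concentrations, and viability was read by MTT. CD50 is the 50% cytotoxic dose from reduced viability, given as the mean of two separate experiments.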"}, "MT4 [15]": {"tested_on": "MT4", "test": "Compound was evaluated for inhibitory effect against MT-4 cells of HIV-1 at a concentration of 0.8(3.4) ug/mL (uM).", "assay_type": "functional, Homo sapiens", "outline": "as §3"}, "MT4 [16]": {"tested_on": "MT4", "test": "Compound tested for its inhibition of HIV-1 induced cytopathogenicity in MT-4 cells.", "assay_type": "functional", "settings": "Homo sapiens, read-out: ED50 (the source's name)", "outline": "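MT-4 cells infected with HIV-1 (HTLV-III_B) at MOI 0.02 and incubated 4 days with a range of compound concentrations. Viable cells were counted by MTT. ED50 is the 50% antiviral dose from inhibition of virus-induced cytopathogenicity, given as the mean of two separate experiments.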"}, "MT4 [17]": {"tested_on": "MT4", "test": "Compound was evaluated for inhibitory effect against MT-4 cells of HIV-2 at a concentration of 4(16.8) ug/mL (uM).", "assay_type": "functional, Homo sapiens", "outline": "as §2"}, "MT4 [18]": {"tested_on": "MT4", "test": "Cell viability at a concentration of 0.8(3.4) ug/mL (uM).", "assay_type": "functional, Homo sapiens"}, "[19]": {"molecular_target": "Human immunodeficiency virus type 1 reverse transcriptase (Human immunodeficiency virus 1) (UniProt Q72547)", "test": "Compound tested for % inhibition of cell-free HIV-1 Reverse Transcriptase at a concentration of 16.8 uM", "outline": "as §1"}, "MT4 [20]": {"tested_on": "MT4", "test": "Cell viability at a concentration of 20(84) ug/mL (uM).", "assay_type": "functional, Homo sapiens"}, "MT4 [21]": {"tested_on": "MT4", "test": "Compound was evaluated for inhibitory effect against MT-4 cells of HIV-2 at a concentration of 20(84) ug/mL (uM).", "assay_type": "functional, Homo sapiens", "outline": "as §2"}, "[22]": {"tested_on": "Human immunodeficiency virus 1", "test": "Compound tested for % inhibition of giant cell formation at a concentration of 420 uM"}},
  "data": [
    {"compound": "Cc1ccc(C(=O)Nc2ccc(S(=O)(=O)O)c3cc(S(=O)(=O)O)cc(S(=O)(=O)O)c23)cc1NC(=O)c1cccc(NC(=O)Nc2cccc(C(=O)Nc3cc(C(=O)Nc4ccc(S(=O)(=O)O)c5cc(S(=O)(=O)O)cc(S(=O)(=O)O)c45)ccc3C)c2)c1", "values": [
      {"measurement": "inhibition", "setting": "[1]", "value": 18, "unit": "%"},
      {"measurement": "inhibition", "setting": "[2]", "value": 92, "unit": "%"},
      {"measurement": "inhibition", "setting": "[3]", "value": 22, "unit": "%"},
      {"measurement": "ID50", "setting": "[4]", "value": 42, "unit": "mg/L"}
    ]},
    {"compound": "Nc1cc(S(=O)(=O)O)c2ccccc2c1N", "values": [
      {"measurement": "Cell viability", "setting": "MT4 [5]", "value": 0},
      {"measurement": "inhibition", "setting": "[6]", "value": 1, "unit": "%"},
      {"measurement": "EC50", "setting": "MT4 [7]", "value": "> 45", "unit": "mg/L"},
      {"measurement": "Cell viability", "setting": "MT4 [8]", "value": 97},
      {"measurement": "Inhibition", "setting": "MT4 [9]", "value": 0, "unit": "%"},
      {"measurement": "Inhibition", "setting": "MT4 [10]", "value": 0, "unit": "%"},
      {"measurement": "Inhibition", "setting": "MT4 [11]", "value": 0, "unit": "%"},
      {"measurement": "ID50", "setting": "[12]", "value": "> 500", "unit": "mg/L"},
      {"measurement": "Inhibition", "setting": "MT4 [13]", "value": 1, "unit": "%"},
      {"measurement": "CC50", "setting": "MT4 [14]", "value": 45, "unit": "mg/L"},
      {"measurement": "Inhibition", "setting": "MT4 [15]", "value": 0, "unit": "%"},
      {"measurement": "EC50", "setting": "MT4 [16]", "value": "> 45", "unit": "mg/L"},
      {"measurement": "Inhibition", "setting": "MT4 [17]", "value": 3, "unit": "%"},
      {"measurement": "Cell viability", "setting": "MT4 [18]", "value": 13},
      {"measurement": "inhibition", "setting": "[19]", "value": 2, "unit": "%"},
      {"measurement": "Cell viability", "setting": "MT4 [20]", "value": 1},
      {"measurement": "Inhibition", "setting": "MT4 [21]", "value": 0, "unit": "%"},
      {"measurement": "inhibition", "setting": "[22]", "value": 0, "unit": "%"}
    ]}
  ]
}
